# Experimental data taken from ChEMBL document CHEMBL4002610, “Design, synthesis and biological activity evaluation of novel 2,6-difluorobenzamide derivatives through FtsZ inhibition” (2017).
# What was measured:
# Streptococcus pyogenes = test: Antibacterial activity against penicillin-susceptible Streptococcus pyogenes after 24 hrs by broth microdilution method; type: functional
# Summary of the method: (§1)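 MIC by standard broth microdilution per NCCLS guidance. Strain panel: B. subtilis ATCC9372 and S. aureus ATCC25923 as standard susceptible strains, S. aureus ATCC29213 as […], S. pyogenes PS as penicillin-susceptible, S. pneumoniae ATCC49619 as standard susceptible, alongside Gram-negative strains.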
# Staphylococcus aureus [1] = test: Antibacterial activity against Staphylococcus aureus ATCC 29213 after 24 hrs by broth microdilution method; type: functional; settings: ATCC 29213, 24 h; summary of the method: as §1
# [2] = target: T1, Cell division protein FtsZ (Staphylococcus aureus) (UniProt P0A031); test: Inhibition of FtsZ in Staphylococcus aureus ATCC 25923 assessed as decrease in cell division by measuring lowest compound concentration at which bacterial ballooning is observed after 5 hrs by phase-contrast light microscopy
# T1 sequence (whole entry): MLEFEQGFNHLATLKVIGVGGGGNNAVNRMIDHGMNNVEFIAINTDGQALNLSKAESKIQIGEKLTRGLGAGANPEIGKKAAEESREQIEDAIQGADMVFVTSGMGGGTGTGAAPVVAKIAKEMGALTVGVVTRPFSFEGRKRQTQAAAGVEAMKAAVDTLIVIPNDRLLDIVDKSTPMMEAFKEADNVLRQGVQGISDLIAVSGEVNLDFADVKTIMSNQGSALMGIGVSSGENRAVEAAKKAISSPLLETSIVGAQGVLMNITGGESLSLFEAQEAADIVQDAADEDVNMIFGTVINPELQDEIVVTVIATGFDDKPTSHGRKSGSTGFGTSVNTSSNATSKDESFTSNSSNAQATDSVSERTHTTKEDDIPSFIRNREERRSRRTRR
# Summary of the method: (§2)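 Cell division inhibition scored by cell morphology under phase-contrast light microscopy. B. subtilis ATCC9372, E. coli ATCC25922 and S. aureus ATCC25923 were exposed to compound. The lowest concentration giving filamentation (B. subtilis, E. coli) or ballooning (S. aureus) was recorded as the cell division inhibitory concentration.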
# Escherichia coli = test: Antibacterial activity against Escherichia coli ATCC 25922 after 24 hrs by broth microdilution method; type: functional; settings: ATCC 25922, 24 h; summary of the method: as §1
# Streptococcus pneumoniae = test: Antibacterial activity against Streptococcus pneumoniae ATCC 49619 after 24 hrs by broth microdilution method; type: functional; settings: ATCC 49619, 24 h; summary of the method: as §1
# Staphylococcus aureus [3] = test: Antibacterial activity against penicillin-resistant Staphylococcus aureus clinical isolate after 24 hrs by broth microdilution method; type: functional
# Bacillus subtilis [4] = test: Inhibition of FtsZ in Bacillus subtilis ATCC 9372 assessed as decrease in cell division by measuring lowest compound concentration at which bacterial filamentation is observed after 5 hrs by phase-contrast light microscopy; summary of the method: as §2
# Bacillus subtilis [5] = test: Antibacterial activity against Bacillus subtilis ATCC 9372 after 24 hrs by broth microdilution method; type: functional; settings: ATCC 9372, 24 h; summary of the method: as §1
# [6] = system: Escherichia coli ATCC 25922; test: Inhibition of FtsZ in Escherichia coli ATCC 25922 assessed as decrease in cell division by measuring lowest compound concentration at which bacterial filamentation is observed after 5 hrs by phase-contrast light microscopy; summary of the method: as §2
# Pseudomonas aeruginosa = test: Antibacterial activity against Pseudomonas aeruginosa ATCC 27853 after 24 hrs by broth microdilution method; type: functional; settings: ATCC 27853, 24 h; summary of the method: as §1
# Staphylococcus aureus [7] = test: Antibacterial activity against Staphylococcus aureus ATCC 25923 after 24 hrs by broth microdilution method; type: functional; settings: ATCC 25923, 24 h; summary of the method: as §1
Compound,MIC (Streptococcus pyogenes),MIC (Staphylococcus aureus [1]),INH [2],MIC (Escherichia coli),MIC (Streptococcus pneumoniae),MIC (Staphylococcus aureus [3]),INH (Bacillus subtilis [4]),MIC (Bacillus subtilis [5]),INH [6],MIC (Pseudomonas aeruginosa),MIC (Staphylococcus aureus [7])
CCCCC(CC)COc1ccc(F)c(C(N)=O)c1F (stereo unspecified),> 128 µg/mL,8 µg/mL,0.25 µg/mL,256 µg/mL,64 µg/mL,8 µg/mL,0.125 µg/mL,0.25 µg/mL,64 µg/mL,128 µg/mL,1 µg/mL
NC(=O)c1c(F)ccc(OCCCCCCn2cnc3ccccc32)c1F,512 µg/mL,256 µg/mL,128 µg/mL,512 µg/mL,256 µg/mL,1020 µg/mL,128 µg/mL,256 µg/mL,256 µg/mL,512 µg/mL,512 µg/mL
NC(=O)c1c(F)ccc(OCc2nc3cc([N+](=O)[O-])ccc3[nH]2)c1F,1020 µg/mL,256 µg/mL,128 µg/mL,512 µg/mL,256 µg/mL,512 µg/mL,64 µg/mL,64 µg/mL,128 µg/mL,256 µg/mL,512 µg/mL
NC(=O)c1c(F)ccc(OCCCn2cnc3cc([N+](=O)[O-])ccc32)c1F,512 µg/mL,512 µg/mL,1020 µg/mL,1020 µg/mL,512 µg/mL,1020 µg/mL,128 µg/mL,256 µg/mL,512 µg/mL,512 µg/mL,1020 µg/mL
NC(=O)c1c(F)ccc(OCCCCCCCl)c1F,> 128 µg/mL,16 µg/mL,0.5 µg/mL,256 µg/mL,128 µg/mL,8 µg/mL,0.25 µg/mL,0.5 µg/mL,128 µg/mL,256 µg/mL,2 µg/mL
NC(=O)c1c(F)ccc(O)c1F,> 4100 µg/mL,512 µg/mL,2050 µg/mL,512 µg/mL,4100 µg/mL,1020 µg/mL,1020 µg/mL,1020 µg/mL,512 µg/mL,512 µg/mL,1020 µg/mL
NC(=O)c1c(F)ccc(OCCCn2cnc3ccccc32)c1F,1020 µg/mL,512 µg/mL,256 µg/mL,512 µg/mL,512 µg/mL,1020 µg/mL,512 µg/mL,1020 µg/mL,512 µg/mL,512 µg/mL,1020 µg/mL
CCOC(=O)COc1ccc(F)c(C(N)=O)c1F,> 128 µg/mL,256 µg/mL,64 µg/mL,128 µg/mL,128 µg/mL,256 µg/mL,32 µg/mL,64 µg/mL,64 µg/mL,128 µg/mL,128 µg/mL
NC(=O)c1c(F)ccc(OCCn2cnc3cc([N+](=O)[O-])ccc32)c1F,512 µg/mL,512 µg/mL,256 µg/mL,256 µg/mL,256 µg/mL,1020 µg/mL,32 µg/mL,64 µg/mL,128 µg/mL,512 µg/mL,256 µg/mL
NC(=O)c1c(F)ccc(OCCCCBr)c1F,128 µg/mL,32 µg/mL,4 µg/mL,128 µg/mL,> 128 µg/mL,8 µg/mL,1 µg/mL,4 µg/mL,64 µg/mL,128 µg/mL,4 µg/mL
COc1cc(/C=C/C(=O)CC(=O)/C=C/c2ccc(O)c(OC)c2)ccc1O [CURCUMIN],> 4100 µg/mL,4100 µg/mL,1020 µg/mL,512 µg/mL,> 4100 µg/mL,4100 µg/mL,16 µg/mL,32 µg/mL,256 µg/mL,4100 µg/mL,2050 µg/mL
NC(=O)c1c(F)ccc(OCCCCCn2cnc3cc([N+](=O)[O-])ccc32)c1F,1020 µg/mL,1020 µg/mL,,512 µg/mL,512 µg/mL,2050 µg/mL,32 µg/mL,512 µg/mL,256 µg/mL,512 µg/mL,512 µg/mL
NC(=O)c1c(F)ccc(OCCCBr)c1F,64 µg/mL,32 µg/mL,16 µg/mL,128 µg/mL,> 128 µg/mL,32 µg/mL,16 µg/mL,32 µg/mL,64 µg/mL,128 µg/mL,16 µg/mL
NC(=O)c1c(F)ccc(OC2CCCCC2)c1F,> 128 µg/mL,256 µg/mL,128 µg/mL,128 µg/mL,128 µg/mL,256 µg/mL,64 µg/mL,64 µg/mL,64 µg/mL,128 µg/mL,128 µg/mL
NC(=O)c1c(F)ccc(OCCCCCCl)c1F,64 µg/mL,32 µg/mL,16 µg/mL,128 µg/mL,128 µg/mL,16 µg/mL,2 µg/mL,4 µg/mL,64 µg/mL,128 µg/mL,16 µg/mL
CCC(C)Oc1ccc(F)c(C(N)=O)c1F (stereo unspecified),> 128 µg/mL,128 µg/mL,32 µg/mL,128 µg/mL,128 µg/mL,128 µg/mL,128 µg/mL,128 µg/mL,64 µg/mL,128 µg/mL,64 µg/mL
NC(=O)c1c(F)ccc(OCCCCCl)c1F,64 µg/mL,8 µg/mL,4 µg/mL,128 µg/mL,128 µg/mL,8 µg/mL,2 µg/mL,4 µg/mL,64 µg/mL,128 µg/mL,8 µg/mL
